Reference: ChEMBL document CHEMBL1144441, “Identification of a novel cardenolide (2''-oxovoruscharin) from Calotropis procera and the hemisynthesis of novel derivatives displaying potent in vitro antitumor activities and high in vivo tolerance: structure-activity relationship analyses” (J Med Chem, 2005)

Key:
[1] = molecular target: Sodium/potassium-transporting ATPase subunit alpha-1 (Sus scrofa, UniProt P05024); test: In vitro inhibitory activity against porcine Na+/K+-ATPase
Procedure, shortened: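 Porcine cerebral cortex Na+/K+-ATPase (3 × 10-3 units), preincubated 30 min at 37 °C in 30 mM Tris-HCl pH 7.4, 5 mM MgCl2 with inhibitor (1 to 50 000 nM). ADP formation coupled via pyruvate kinase/lactate dehydrogenase, excess phosphoenolpyruvate, to NADH oxidation.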

Mus musculus = test: Maximum tolerated dose after intraperitoneal administration in mouse (period of 28 days); type: functional
Procedure, shortened: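 Healthy, non-tumour-bearing B6D2F1 mice given one acute intraperitoneal dose, three mice per dose group, doses 5, 10, 20, 40, 80, 120 and 160 mg/kg. Survival and body weight followed for 28 days after injection. MTD is the highest single dose causing no deaths over the period.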

A549 = test: Concentration required for 50% growth inhibition of human A549 cancer cell lines after 3 days of culture; type: functional, cell-based; settings: A549, 72 h
Procedure, shortened: (§1)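 MTT overall-growth assay on the five lines. Cells were plated for 24 h at 10 000–40 000 cells/mL, depending on cell type. Nine concentrations from 10^-9 to 10^-5 M in semilog steps were applied for 72 h. Formazan was read at 570 nm against a 630 nm reference, in sextuplicate. IC50 = concentration reducing overall growth by 50% versus untreated control.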

U373 MG = test: Concentration required for 50% growth inhibition of human U373 cancer cell lines after 3 days of culture; type: functional, cell-based, U-373MG ATCC; settings: 72 h; procedure, shortened: as §1
HCT-15 = test: Concentration required for 50% growth inhibition of human HCT-15 cancer cell lines after 3 days of culture; type: functional, cell-based; settings: HCT-15, 72 h; procedure, shortened: as §1
[2] = Concentration required for 50% growth inhibition of human Hs 683 cancer cell lines after 3 days of culture; type: functional, cell-based; settings: 72 h; procedure, shortened: as §1
LoVo = test: Concentration required for 50% growth inhibition of human LoVo cancer cell lines after 3 days of culture; type: functional, cell-based; settings: 72 h; procedure, shortened: as §1

C[C@@H]1C[C@@]2(N=C(N)CS2)[C@]2(O)O[C@@H]3C[C@@]4(C=O)[C@@H](CC[C@@H]5[C@@H]4CC[C@]4(C)[C@@H](C6=CC(=O)OC6)CC[C@]54O)C[C@H]3O[C@@H]2O1
IC50 [1]: 68 nM | MTD (Mus musculus): 5 mg/kg | IC50 (A549): 25 nM | IC50 (U373 MG): 40 nM | IC50 (HCT-15): 28 nM | IC50 [2]: 4 nM | IC50 (LoVo): 10 nM
